Results on 1 compound are retold here after ChEMBL document CHEMBL4725241, “Discovery of BMS-986235/LAR-1219: A Potent Formyl Peptide Receptor 2 (FPR2) Selective Agonist for the Prevention of Heart Failure” (J Med Chem, 2020).

Data set [1] concerns the target T1, N-formyl peptide receptor 2 (Homo sapiens, UniProt P25090).
T1 sequence (P25090 whole entry): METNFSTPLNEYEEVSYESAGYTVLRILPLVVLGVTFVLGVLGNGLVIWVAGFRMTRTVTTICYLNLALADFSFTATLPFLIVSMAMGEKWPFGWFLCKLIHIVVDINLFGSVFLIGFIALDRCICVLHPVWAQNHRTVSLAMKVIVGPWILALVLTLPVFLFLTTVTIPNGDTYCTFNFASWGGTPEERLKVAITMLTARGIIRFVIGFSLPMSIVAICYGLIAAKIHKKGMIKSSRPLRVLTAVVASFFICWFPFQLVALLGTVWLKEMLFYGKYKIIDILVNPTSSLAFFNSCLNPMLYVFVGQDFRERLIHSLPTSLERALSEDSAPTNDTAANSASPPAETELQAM
The data set can be described thus: Agonist activity at human FPR2 expressed in CHO-K1 cells assessed as stimulation of beta-arrestin recruitment. In kind it is cell-based. (In general: Recruitment of arrestin is a read-out of receptor activation apart from second messengers.)

A short description of data set [2]: Half life in cynomolgus monkey at 3 mg/kg, po by LC-MS/MS analysis. The conditions noted are these: in vivo. In kind it is ADME, organism-based, Macaca fascicularis. The gist of the method: (§1)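 Male animals dosed orally with a suspension in 0.5% MC. Blood was taken into EDTA 2K capillaries and plasma was stored frozen. Plasma was mixed with methanol/acetonitrile (1:1) plus internal standard, centrifuged, and drug was measured by LC-MS/MS. AUC0-inf was obtained by the trapezoidal rule, extrapolated with kel from the terminal phase. t1/2 = ln2/kel.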

A short description of data set [3]: Oral bioavailability in Crl:CD(SD) rat at 1 mg/kg by LC-MS/MS analysis. The class given is ADME, organism-based. The conditions noted are these: in vivo. A digest of the protocol: (§2)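 Oral bioavailability = (AUC0-inf,po/dose po)/(AUC0-inf,iv/dose iv) × 100. Oral dosing used a 0.5% MC suspension. IV dosing used a DMSO/PEG400/saline (5/47.5/47.5) solution, with CD1(ICR) mice for the iv arm. Plasma drug levels were measured by LC-MS/MS after methanol/acetonitrile extraction with internal standard.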

Data set [4] is described as follows: Oral bioavailability in cynomolgus monkey at 3 mg/kg by LC-MS/MS analysis. The class given is ADME, organism-based, Macaca fascicularis. The conditions noted are these: in vivo. The gist of the method:
as §2

Data set [5] in a line: Cmax in BALB/cCrSlc mouse at 1 mg/kg, po by LC-MS/MS analysis. The class given is ADME, organism-based. Set-up: route oral, dose 1 mg/kg. The conditions noted are these: in vivo. A digest of the protocol: as §1
Data set [6] can be described thus: Cmax in Beagle dog at 1 mg/kg, po by LC-MS/MS analysis. In kind it is ADME, organism-based, Canis lupus familiaris. Set-up: route oral, dose 1 mg/kg. The conditions noted are these: in vivo. The gist of the method:
as §1

The nature of data set [7]: Total clearance in Crl:CD1(ICR) mouse at 0.5 mg/kg, iv by LC-MS/MS analysis. In kind it is ADME, organism-based. The following applies: in vivo. A digest of the protocol: (§3)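 Male animals received intravenous solution in DMSO/PEG400/saline (5/47.5/47.5). EDTA plasma was extracted with methanol/acetonitrile (1:1) plus internal standard and quantified by LC-MS/MS. AUC0-inf was calculated by the trapezoidal rule with terminal-phase kel extrapolation.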

For data set [8], the system named is CHO. The data set can be described thus: Selectivity ratio of agonist activity at mouse FPR1 expressed in CHO cells to agonist activity at mouse FPR2 expressed in CHO cells. In kind it is cell-based. The gist of the method: (§4)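 Ratio of FPR1 to FPR2 EC50 from the CHO-cell forskolin/IBMX cAMP HTRF assay, 30 min at room temperature, 4-parameter logistic fit.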

The target of data set [9] is T2, Formyl peptide receptor 2 (Mus musculus, UniProt O88536).
T2 sequence (O88536 whole entry): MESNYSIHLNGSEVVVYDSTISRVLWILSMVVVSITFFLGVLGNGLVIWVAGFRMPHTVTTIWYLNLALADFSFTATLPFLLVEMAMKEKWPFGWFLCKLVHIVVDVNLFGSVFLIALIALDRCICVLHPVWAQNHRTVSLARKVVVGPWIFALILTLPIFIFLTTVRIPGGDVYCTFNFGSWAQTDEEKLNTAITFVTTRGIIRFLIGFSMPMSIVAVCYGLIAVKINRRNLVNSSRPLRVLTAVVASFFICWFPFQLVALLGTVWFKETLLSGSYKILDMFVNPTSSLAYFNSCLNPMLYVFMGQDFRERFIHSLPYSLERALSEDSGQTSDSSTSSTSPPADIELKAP
The data set can be described thus: Agonist activity at mouse FPR2 expressed in CHO cells assessed as reduction cAMP accumulation incubated for 1 hr by TR-FRET assay. In kind it is cell-based. For orientation: Changes in cAMP serve as a functional read-out for many G protein-coupled receptors.

Data set [10] has as its system CHO. The data set can be described thus: Selectivity ratio of agonist activity at human FPR1 expressed in CHO cells to agonist activity at human FPR2 expressed in CHO cells. The class given is cell-based. The gist of the method:
as §4

For another data set, the target named is T3, fMet-Leu-Phe receptor (Mus musculus, UniProt P33766).
T3 sequence (P33766 whole entry): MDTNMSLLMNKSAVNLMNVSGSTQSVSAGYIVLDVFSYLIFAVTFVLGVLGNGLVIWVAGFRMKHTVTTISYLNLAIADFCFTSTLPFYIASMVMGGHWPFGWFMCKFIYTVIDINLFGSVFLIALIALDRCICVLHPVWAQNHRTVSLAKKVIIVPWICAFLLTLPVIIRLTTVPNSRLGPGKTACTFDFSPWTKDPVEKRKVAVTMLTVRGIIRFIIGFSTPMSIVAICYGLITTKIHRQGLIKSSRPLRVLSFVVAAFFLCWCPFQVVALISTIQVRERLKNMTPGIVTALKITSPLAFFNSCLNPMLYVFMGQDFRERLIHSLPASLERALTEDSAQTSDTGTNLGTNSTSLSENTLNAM
In words: Agonist activity at mouse FPR1 expressed in CHO cells assessed as reduction cAMP accumulation incubated for 1 hr by TR-FRET assay. The class given is functional, cell-based.

Data set [11] is described as follows: Clearance in dog liver microsome at 0.1 umol/l and measured for 60 mins by LC-MS/MS analysis. In kind it is ADME, Canis lupus familiaris. The following applies: microsomes, 1 h, 0.1 µM, dose 0.1 µmol/L. The gist of the method: (§5)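 Liver microsomes (1 mg protein/mL final) with an NADPH regenerating system were preincubated 5 min at 37°C, then given 0.1 µmol/L compound. Samples were taken at 0-60 min, quenched in methanol/acetonitrile with internal standard, and analysed by LC-MS/MS. Runs were in triplicate. kel came from 5-30 min points. CLint = kel/protein concentration (mL/min/mg protein).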

Data set [12] in a line: Clearance in dog hepatocytes at 0.1 umol/l and measured for 6 hrs by LC-MS/MS analysis. The class given is ADME, cell-based, Canis lupus familiaris, Hepatocyte. The conditions noted are these: dose 0.1 µmol/L, read-out: CLH. A digest of the protocol:
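Hepatocytes (1 × 10⁶ cells/mL) in modified Krebs–Henseleit buffer were preincubated 5 min at 37°C, then given 0.1 µmol/L compound. Samples were taken at 0, 1, 2, 4 and 6 h and analysed by LC-MS/MS, in duplicate. kel came from 0-2 h points. CLint was scaled by hepatocellularity and liver weight (mL/min/kg).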

The nature of data set [13]: Volume of distribution at steady state in Crl:CD(SD) rat at 1 mg/kg, iv by LC-MS/MS analysis. The class given is ADME, organism-based. The conditions noted are these: in vivo, read-out: Vdss. A digest of the protocol:
as §3

Data set [14] addresses T1, N-formyl peptide receptor 2. The data set can be described thus: Agonist activity at human FPR2 expressed in HEK 293 cells co-expressing Galpha15 measured every 1.5 sec for 80 sec by Fluo-4 NW staining based scanning fluorometric method. In kind it is cell-based, HEK293. A digest of the protocol:
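HEK293 cells were transiently co-transfected with FPR plus Gα15 (Lipofectamine 2000), then reseeded after 24 h on poly-D-lysine plates and grown one more day. Cells were loaded with Fluo-4 NW for 45 min at 37°C. Compound was added and fluorescence (ex 485/em 525 nm) read for 80 s at 1.5 s intervals. Response = maximal peak minus basal.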

The nature of data set [15]: Total clearance in Crl:CD(SD) rat at 1 mg/kg, iv by LC-MS/MS analysis. The following applies: in vivo. In kind it is ADME, organism-based. The gist of the method: as §3
Data set [16] can be described thus: Clearance in monkey liver microsome at 0.1 umol/l and measured for 60 mins by LC-MS/MS analysis. The class given is ADME, Macaca mulatta. The conditions noted are these: rhesus monkey, microsomes, 1 h, 0.1 µM, dose 0.1 µmol/L. A digest of the protocol:
as §5

Broadly, the EC50 is the concentration giving half of the maximal effect. Broadly, the half-life is how long it takes for the measured level to halve. The term bioavailability denotes dose-corrected exposure relative to a reference, in per cent. As usually defined, the Cmax is the highest concentration seen after dosing. Usually clearance stands for a measure of how efficiently the substance is removed, as volume per time.

On to `COc1cc(F)c([C@@H]2CNC(=O)[C@H]2NC(=O)Nc2ccccc2)c(F)c1` [BMS-986235], for which the EC50 in [1] was 0.13 µM; in data set [9] it was 0.0005 µM; at fMet-Leu-Phe receptor, 0.5 µM; in [14], 0.00041 µM. The same compound showed a half-life in data set [2] of 5 h. For the same compound, the bioavailability came out at 67% in data set [3] and 49% in [4]. The Cmax in data set [5] is 160 nM; in data set [6] it was 820 nM. Further, the clearance came out at 90 mL/min/kg in [7] and 49 mL/min/kg in data set [15]. Also, the Ratio EC50 in the data set with CHO [8] was determined as 1000; in the data set on CHO [10], 80. In addition, the CLH in [11] was determined as 42 µL/min/mg; in [16], 30 µL/min/mg. Moreover, in data set [12], the CLint scaled at 0.1 µM was 50 mL/min/kg. Besides, the Vd in [13] turned out to be 3 L/kg.
